Screens: PubChem, Sanford-Burnham Center for Chemical Genomics
STEP inh: blocks human striatal-enriched tyrosine phosphatase; P54829; recombinant STEP, OMFP fluorogenic substrate, fluorescence; inhibition, % at 20 µM; actives 0.25% (n = 360,000); AID 588621;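 active = inhibition at 20 µM, scaled per plate between control wells, above about 37%, limit read from the data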;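 also: 0% = DMSO with enzyme and substrate and 100% = substrate only without enzyme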
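Test system: STEP tyrosine phosphatase / Reagent: OMFP at 25 µM / Doses: 20 µM, 1% DMSO / Read-out: percent inhibition scaled to no-enzyme and uninhibited-enzyme controls, plate-pattern corrected / Detection: FITC-channel fluorescence of OMFP product / Medium: Bis-Tris buffer pH 6.0, 2.5 mM DTT, 0.005% Tween 20 / Schedule: 20 min at room temperature, dark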
Scp1 inh: inhibitors of human Scp-1 phosphatase; inhibition, % at 20 µM; Q9GZU7; Recombinant Scp1, phosphopeptide, malachite green phosphate absorbance; actives 0.88% (n = 340,000); AID 493091;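 active = inhibition above about 50% at 20 µM, limit read from the data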;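 also: plate controls were DMSO wells with enzyme for no effect and wells lacking enzyme for full effect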
Target sequence (Q9GZU7 76-261 limits assumed): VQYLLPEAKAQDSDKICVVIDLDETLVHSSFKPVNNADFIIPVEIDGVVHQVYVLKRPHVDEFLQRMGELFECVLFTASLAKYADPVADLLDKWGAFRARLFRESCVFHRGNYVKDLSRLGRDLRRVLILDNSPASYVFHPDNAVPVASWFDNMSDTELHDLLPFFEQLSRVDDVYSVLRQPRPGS
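assay system = SCP-1 phosphatase catalytic domain, residues 76-261 | buffer or medium = 50 mM Tris acetate pH 5.5, 0.005% Tween-20, 10 mM MgCl2 | incubation = enzyme reaction 45 min at room temperature, colour 5 min, stabilisation 30 min | signal = Phosphate-binding colour reagent, absorbance read at 630 nm | measure = % inhibition at 20 µM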
DNMT1 block: DNMT1 (human) enzyme inhibition; P26358; DNMT1 molecular beacon, Hinp1I cleavage, fluorescence; inhibition (reported as % activation of signal), % at 10 µM; actives 0.83% (n = 360,000); in the data active = inhibition above about 50%
Rpn11 inh: Rpn11 (human) deubiquitinase inhibition; human 26S proteasome, Ub4-pepOG fluorescence polarization; 20S core pre-blocked with epoxomicin; inhibition, % at 20 µM; actives 0.59% (n = 360,000); AID 588493;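 active = inhibition at 20 µM, scaled to each plate's controls, above about 33%, limit read from the data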
Target sequence (O00487 whole entry, looked up): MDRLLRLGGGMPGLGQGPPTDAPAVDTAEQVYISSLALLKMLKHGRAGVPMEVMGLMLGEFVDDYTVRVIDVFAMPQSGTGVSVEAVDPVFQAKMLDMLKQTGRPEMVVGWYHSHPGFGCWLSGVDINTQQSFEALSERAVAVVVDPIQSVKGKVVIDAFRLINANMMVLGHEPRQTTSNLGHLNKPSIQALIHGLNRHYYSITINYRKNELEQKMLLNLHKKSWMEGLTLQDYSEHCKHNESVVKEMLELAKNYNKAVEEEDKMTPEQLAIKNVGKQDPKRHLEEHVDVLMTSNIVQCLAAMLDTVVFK
LMPTP inh: LMPTP (human) inhibition; AID 651560; P24666; recombinant LMPTP-A, OMFP fluorogenic substrate, fluorescence intensity; inhibition, % at 20 µM; actives 0.22% (n = 360,000);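 active = compounds that cut the enzyme signal by at least half of the control window in the single-dose screen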;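 also: plate controls were DMSO wells with enzyme plus substrate for no effect and substrate without enzyme for full effect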
Target sequence (P24666 whole entry, looked up): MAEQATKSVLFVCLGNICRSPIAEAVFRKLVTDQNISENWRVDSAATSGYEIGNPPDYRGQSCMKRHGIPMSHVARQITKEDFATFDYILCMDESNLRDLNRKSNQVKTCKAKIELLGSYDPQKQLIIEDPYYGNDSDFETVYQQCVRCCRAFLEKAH
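Test system: LMPTP-A, protein tyrosine phosphatase of low molecular weight; Input: 0.625 nM enzyme; Incubation: 50 min dark incubation at room temperature; Signal: endpoint fluorescence intensity from OMFP dephosphorylation; Read-out basis: % inhibition versus control wells.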
Beacon interf DR: beacon fluorescence artifact, dose response counter-screen; shares compounds with DNMT1 block; molecular beacon fluorescence, spectral interference counter-screen; IC50, µM; 200 tested, under 10 active; AID 602382; call rule not given here
DNMT1 inh conf: DNMT1 inhibition confirmation, single concentration. shares compounds with DNMT1 block. DNMT1 molecular beacon HinP1I cleavage, fluorescence. inhibition, % at 10 µM. actives 8% (n = 2,300). AID 602385;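 active = average inhibition of at least 30% in the single-concentration confirmation test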
Beacon interf: counter-screen for DNMT1 inhibitors: spectral interference | activation (fluorescence interference), % at 10 µM | AID 602387 | shares compounds with DNMT1 block | DNMT1 molecular beacon spectral interference counterscreen, fluorescence 485/520 | actives 1% (n = 2,300);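 active = activation of at least 30% at 10 µM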;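 also: DNMT1 catalytic domain with a HinP1I cleavage step and a FAM/dabcyl DNA beacon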
The depositor's hits bear a star; · = not tested or not shown. Compounds with a hit are over-represented: about 2% of the library has one in this group of screens.

SMILES | STEP inh | Scp1 inh | DNMT1 block | Rpn11 inh | LMPTP inh | DNMT1 inh conf | Beacon interf | others
Cc1nn(-c2cccc(Cl)c2)c(Cl)c1/C=N/NC(=O)c1cccs1 | -5 | -2 | 72* | 7 | 13 | 5 | -1
CCCCCn1c(N)c(-c2nc3ccccc3o2)c2c([N+](=O)[O-])nn(CC)c(=O)c21 | 38 | 102* | 95* | -20 | 56* | 2 | 1
COc1ccc(Cl)cc1-c1cc(C(=O)NCc2cccc(C(F)(F)F)c2)[nH]n1 | -2 | · | 58* | 4 | 3 | 1 | 1
CCC/C(=N\NC(=O)CNC(=O)/C=C/c1ccco1)c1ccccc1 | 4 | 6 | 8 | -3 | -2 | · | ·
CCN(CC)C(=O)CC(c1cc(OC)c(OC)c(OC)c1)c1c(OC)cc(OC)c2c(-c3ccccc3)cc(=O)oc12 (stereo unspecified) | 3 | 71* | 84* | 15 | 18 | 8 | 6
CC1(C(=O)NCC2CCOCC2)Cc2c(-c3cccc(C(F)(F)F)c3)ccnc2O1 (stereo unspecified) | 1 | · | 84* | 0 | -1 | 7 | 7
O=C1CC(NCC2CCCO2)C(=O)N1c1ccc(F)cc1 (stereo unspecified) | -1 | -4 | 81* | -7 | -1 | 3 | 3
CC1CN(C(=O)CCC(=O)NCc2ccccn2)c2ccccc2O1 (stereo unspecified) | 0 | -7 | 0 | -5 | -3 | · | ·
Cc1cccc(NC(=O)NCc2ccc3c(c2)cc(C)n3C)c1 | -2 | -6 | 57* | -8 | 5 | 0 | 1
Cc1ccc(C(=O)NCCCNCCCN(C)C)cn1 | -1 | -10 | 53* | 1 | -13 | 1 | 2
Cc1[nH]n(C(N)=S)c(=O)c1N=Nc1cccc([N+](=O)[O-])c1C | 3 | -4 | -11 | -3 | -1 | · | ·
O=C(N/N=C/c1cc2c(cc1Br)OCO2)c1ccccn1 | 1 | -5 | 3 | -1 | -1 | · | ·
Cn1c(CO)c(-c2ccccc2)c2cc([N+](=O)[O-])ccc21 | -3 | -8 | -3 | 9 | 3 | · | ·
CCn1c(=S)[nH]c2ccccc21 | -1 | -3 | -3 | -3 | -3 | · | ·
Cc1ccc(N=Nc2c(N)nn3c(N)c(C#N)c(C)nc23)cc1 | 12 | 3 | 79* | · | 9 | 13 | 5
Cc1cc(OC(C(=O)O)c2ccccc2)c2c(C)c(Cc3ccccc3)c(=O)oc2c1 (stereo unspecified) | 4 | -5 | 88* | 0 | 0 | 2 | 6
Cc1ccc(C(=O)N2CCN(S(=O)(=O)c3ccccc3[N+](=O)[O-])CC2)o1 | 4 | 34 | 14 | 7 | 0 | · | ·
NC(=O)c1sc2nc(-c3ccco3)ccc2c1N | 10 | 4 | 98* | 14 | 13 | 5 | 5
O=C(/C=C/c1ccccc1Cl)OCC(=O)c1ccc[nH]1 | 2 | 8 | -5 | -6 | 1 | · | ·
N#C/C(=C\c1ccc(-c2ccccc2C(=O)O)o1)c1nc2ccccc2[nH]1 | 1 | 4 | 14 | · | 1 | · | ·
COc1ccc(C(=O)c2no[n+]([O-])c2C(=O)c2ccc(OC)cc2)cc1 | 6 | -11 | 9 | 3 | 1 | · | ·
CCc1cc(=O)oc2cc(C)c(CN3CCCC3)c(O)c12 | 3 | 7 | 87* | 24 | 8 | 4 | 1
CC(=O)Nc1cc(-c2ccc(N)nc2)cn2c(-c3cccc(C(F)(F)F)c3)cnc12 | 2 | · | -46 | 38 | 0 | · | ·
c1cc2ccc3ccc(CN4CCOCC4)c4ccc(c1)c2c34 | 4 | -8 | 7 | -2 | 1 | · | ·
CC(=O)Nc1cncc(-c2cccc(C(=O)N3CCOCC3)c2)n1 | -1 | · | 4 | -1 | 0 | · | ·
SMILES | STEP inh | Scp1 inh | DNMT1 block | Rpn11 inh | LMPTP inh | DNMT1 inh conf | Beacon interf | others
O=C(N/N=C/c1ccccc1)c1cc(=O)[nH]c2ccccc12 | 1 | 4 | 61* | -2 | -1 | 3 | 7
CCNC(=O)C1(C)CCN(C(=O)c2ccc(C#N)cc2)C1 (stereo unspecified) | -1 | · | 4 | 0 | -2 | · | ·
COc1ccc(CNC(=O)c2cc3cc(OC)ccc3oc2=O)cc1 | 1 | -5 | 4 | -3 | 1 | · | ·
CCNC(=S)N(CCCO)Cc1cc2cc3c(cc2[nH]c1=O)OCCO3 | 4 | -3 | -2 | -6 | 2 | · | ·
CCN(CC)S(=O)(=O)c1ccc(-c2nnc(SCC(=O)N3CCc4ccccc43)o2)cc1 | 2 | -5 | 54* | 15 | -3 | 1 | -2
COc1ccc(NC(=O)C2(C)CCN2CCOc2ccc(C)cc2)cc1OC (stereo unspecified) | 2 | · | 3 | 4 | 1 | · | ·
COc1cccc(N2CCN(S(=O)(=O)c3cc4c(cc3Cl)NC(=O)CO4)CC2)c1 | 0 | -1 | -2 | 1 | 0 | · | ·
COc1ccccc1-c1ccc(/C=C2/C=C(C)OC2=O)o1 | 0 | -12 | -2 | 31 | 2 | · | ·
O=C(NCc1ccccc1F)Nc1nnc([C@H]2C[C@H](O)[C@@H](CO)O2)s1 | -1 | · | -3 | -4 | -3 | · | ·
CCN1/C(=C\C(=S)Nc2ccccc2)Sc2ccccc21 | -2 | -3 | -4 | 11 | 1 | · | ·
COc1cc(N=Nc2ccccc2C(=O)O)ccc1O | 4 | -1 | 3 | 0 | 4 | · | ·
CCCCN1C(=O)C(CC(=O)NCc2ccco2)CC(C(=O)N2CCCCCC2)=C1C (stereo unspecified) | · | · | · | · | -1 | · | ·
C=CCc1cccc(C=Nc2c[nH]c(=O)[nH]c2=O)c1O | 2 | -12 | 72* | 0 | 0 | 2 | 1
Cn1ccsc1=NC(=O)c1ccc([N+](=O)[O-])o1 | 36 | 65* | 59* | -3 | 2 | 3 | 0
O=C(Cn1cc([N+](=O)[O-])cn1)N1CCN(Cc2ccc3c(c2)OCO3)CC1 | -1 | 9 | 1 | 4 | 1 | · | ·
O=C1N/C(=C/c2ccc(Br)cc2)C(O)=C1C=NCc1ccccc1 | -2 | -2 | 62* | 0 | 0 | 0 | 1
